# Measurements of several laboratories.
# Lines come from different studies, so protocols differ.
# Target: MAP/microtubule affinity-regulating kinase 4 (MARK4, Homo sapiens, UniProt Q96L34)
# Residues used in one study (Q96L34 1-752): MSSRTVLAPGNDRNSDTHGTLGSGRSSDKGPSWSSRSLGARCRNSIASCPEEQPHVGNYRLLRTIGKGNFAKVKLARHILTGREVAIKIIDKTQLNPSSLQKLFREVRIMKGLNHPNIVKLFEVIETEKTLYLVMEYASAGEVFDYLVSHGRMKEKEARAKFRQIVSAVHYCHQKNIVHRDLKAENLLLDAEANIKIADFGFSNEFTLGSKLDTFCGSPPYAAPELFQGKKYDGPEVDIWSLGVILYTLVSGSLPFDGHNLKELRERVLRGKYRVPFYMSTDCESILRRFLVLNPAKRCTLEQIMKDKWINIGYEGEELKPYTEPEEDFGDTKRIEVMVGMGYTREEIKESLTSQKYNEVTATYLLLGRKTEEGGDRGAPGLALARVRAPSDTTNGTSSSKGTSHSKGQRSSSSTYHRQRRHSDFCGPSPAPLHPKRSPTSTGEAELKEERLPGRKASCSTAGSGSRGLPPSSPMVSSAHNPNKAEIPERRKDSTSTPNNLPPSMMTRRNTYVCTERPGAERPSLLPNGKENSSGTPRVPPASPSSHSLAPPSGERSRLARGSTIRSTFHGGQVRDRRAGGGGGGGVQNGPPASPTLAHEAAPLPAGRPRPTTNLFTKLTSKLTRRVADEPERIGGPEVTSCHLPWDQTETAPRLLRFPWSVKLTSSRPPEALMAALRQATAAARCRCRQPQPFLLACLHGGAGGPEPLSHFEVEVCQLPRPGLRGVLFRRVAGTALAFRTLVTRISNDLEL
Compound,test,conditions,endpoint,value
Oc1cccc(-c2nc(N3CCOCC3)c3oc4ncccc4c3n2)c1,"enzyme activity, inhibitor",10 µM,remaining activity,108%
CCCS(=O)(=O)Nc1ccc(F)c(C(=O)c2c[nH]c3ncc(-c4ccc(Cl)cc4)cc23)c1F,"enzyme activity, inhibitor",1 µM,inhibition,< 20%
FC(F)(F)Oc1cccc(-c2cnc3ccc(-c4ccncc4)nn23)c1,"enzyme activity, inhibitor, radiometric",1 µM,activity vs control,91%
CC/C(=N\NC(=O)NCc1cccc(O)c1)c1ccc(O)c(C)c1O,"enzyme activity, inhibitor",0.1 µM,inhibition,-2.4%
O=C1Nc2ccc(Cl)cc2C1=Cc1cc(Cl)c(O)c(Cl)c1,cell-free assay,0.5 µM,remaining signal,78.4%
COc1cc2ncnc(Nc3ccc(Oc4ccccc4)cc3C)c2cc1OC,"enzyme activity, inhibitor",1 µM,inhibition,6%
Cc1nn(CC(F)(F)F)cc1Nc1ncc(Br)c(NCCCNC(=O)C2CCC2)n1,"enzyme activity, inhibitor, radiometric",1 µM,remaining activity,27%
CC(=O)N1CCC(c2ccc(C(=O)NC(=N)N)cc2C(F)(F)F)CC1,"cell-free assay, competition with immobilised ligand",1 µM,remaining binding,100%
c1cc(CN2CCOCC2)cc(Nc2nccc(NCCc3cnc[nH]3)n2)c1,"enzyme activity, inhibitor, radiometric",1 µM,remaining activity,68%
CCCCN(CCCC)C(=O)CN1C[C@@H](c2cc(OC)c3c(c2)OCO3)[C@H](C(=O)O)[C@H]1CC(C)(C)CCC,"cell-free assay, competition with immobilised ligand",1 µM,remaining binding,93%
C[C@H]1CCN(c2nccc(-c3cnn4ncccc34)n2)C1,binding,1 µM,remaining binding,100%
c1cc(CN2CCOCC2)cc(Nc2ncc(C3CC3)c(NCCc3c[nH]cn3)n2)c1,"enzyme activity, inhibitor, radiometric",1 µM,remaining activity,4%
CCOc1cc(-c2nncn2C)ccc1Nc1ncc2cc(C)nc(NCC(C)(C)C)c2n1,"enzyme activity, inhibitor, FRET",1 µM,inhibition,< 15%
O=C(NCCCNc1ccnc(Nc2cccc(NC(=O)N3CCCC3)c2)n1)C1CCC1,"enzyme activity, inhibitor, radiometric",1 µM,remaining activity,85%
CCCOc1ccc([C@@H]2[C@@H](C(=O)O)[C@H](c3ccc4c(c3)OCO4)CN2CC(=O)Nc2c(CC)cccc2CC)cc1,"cell-free assay, competition with immobilised ligand",1 µM,remaining binding,100%
Cc1nn(CC(F)(F)F)cc1Nc1nccc(NCCc2cnc[nH]2)n1,"enzyme activity, inhibitor, radiometric",1 µM,remaining activity,99%
O=C(O)[C@H]1[C@H](Cn2nnc3ccccc3c2=O)CC[C@@H]1C(=O)c1ccc(OCCC2CCOCC2)cc1,"cell-free assay, competition with immobilised ligand",1 µM,remaining binding,96%
O=C1NC(=O)c2cc(Nc3ccc(F)cc3)c(Nc3ccc(F)cc3)cc21,cell-free assay,0.5 µM,remaining signal,98.2%
O=C(Nc1cnn(-c2csc(C(=O)NC3COC3)c2)c1)Nc1ccccc1Cl,"enzyme activity, inhibitor",5 µM,remaining activity,108%
NS(=O)(=O)c1cc(NC(=O)Cc2ccccc2)ccc1Oc1cccc(Cl)c1,"cell-free assay, competition with immobilised ligand",1 µM,remaining binding,100%
N#CCCc1ccc2c(c1)-c1[nH]c3ccc([N+](=O)[O-])cc3c1CC(=O)N2,cell-free assay,0.5 µM,remaining signal,62.5%
NS(=O)(=O)c1ccc(CNc2nc(Nc3cccc(CN4CCOCC4)c3)ncc2C2CC2)cc1,"enzyme activity, inhibitor, radiometric",1 µM,remaining activity,98%
CO[C@@H](C)c1c(Nc2ccc([C@H](N(C)C(=O)C3CCS(=O)(=O)CC3)C(F)(F)F)cc2)cnc2cc(Cl)nn12,"cell-free assay, competition with immobilised ligand",1 µM,remaining binding,76%
NS(=O)(=O)c1ccc(CNc2ccnc(Nc3cccc(CN4CCOCC4)c3)n2)cc1,"enzyme activity, inhibitor, radiometric",1 µM,remaining activity,98%
C[C@@H](c1cccc(C#N)c1)n1cc(Cl)cc(C(N)=O)c1=N,"cell-free assay, competition with immobilised ligand",1 µM,remaining binding,100%
